The nature of data set [1]: Cytotoxicity against RSV RSS infected Hep2 cells by plaque assay. As to conditions: human, hep-2; call rule not given here. The data set is classed as cell-based.
Data set [2] has as its system Respiratory syncytial virus. Briefly: Antiviral activity against RSV RSS in Hep2 cells by XTT assay. Type of data set: functional, organism-based, HEp-2. Particulars: for IC50: human respiratory syncytial virus, RSS, HEp-2. In outline:
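HEp-2 cells infected with RSV RSS strain in the presence of compound, incubated 6 days at 37 °C. Residual viability was read by XTT metabolism to a coloured product, and IC50 was derived.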

Data set [3] in a line: Cytotoxicity against RSV RSS infected Hep2 cells by ELISA. Type of data set: cell-based. As to conditions: human, hep-2. (In general: ELISA stands for enzyme-linked immunosorbent assay.)
A short description of data set [4]: Cytotoxicity against RSV RSS infected Hep2 cells by XTT assay. Type of data set: cell-based. Particulars: human, hep-2. In outline: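 Same XTT format (HEp-2 cells, 6 days at 37 °C, XTT read-out) run in parallel without virus. TD50 is the concentration giving 50% cell death in the absence of virus.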
The test system of data set [5] is Respiratory syncytial virus. Nature of the data set: Antiviral activity against RSV RSS in Hep2 cells by plaque assay. The data set is classed as functional, organism-based, HEp-2. As to conditions: for IC50: human respiratory syncytial virus, RSS, HEp-2. Put shortly: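 HEp-2 monolayers infected with RSV RSS strain and allowed 2 h adsorption. Compound was then added in medium with 0.6% agarose and incubated 5 days at 37 °C. Monolayers were fixed, the overlay removed, and plaques stained with methylene blue.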

For data set [6], the system named is Respiratory syncytial virus. Nature of the data set: Antiviral activity against RSV RSS in Hep2 cells by ELISA. Particulars: for IC50: human respiratory syncytial virus, RSS, HEp-2. The data set is classed as functional, organism-based, HEp-2. Put shortly:
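HEp-2 cells infected with RSV RSS strain and exposed to compound for 3 days at 37 °C. Monoclonal antibodies to RSV F, N and P proteins were detected with an enzyme-linked secondary antibody. Substrate conversion to a coloured product was read by optical density, and IC50 was derived.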

Data set [7] is described as follows: Aqueous solubility at pH 7.0. The data set is classed as physicochemical.
The next data set deals with Cytochrome P450 2C9 (Homo sapiens, UniProt P11712). Briefly: Inhibition of CYP2C9. Type of data set: ADME. Put shortly: (§1)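 CYP inhibition was assessed as an effect on the metabolism of isoform-specific probe substrates for CYP3A4, 1A2, 2D6, 2C9 and 2C19.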
Sequence of Cytochrome P450 2C9 (P11712 whole entry, canonical isoform): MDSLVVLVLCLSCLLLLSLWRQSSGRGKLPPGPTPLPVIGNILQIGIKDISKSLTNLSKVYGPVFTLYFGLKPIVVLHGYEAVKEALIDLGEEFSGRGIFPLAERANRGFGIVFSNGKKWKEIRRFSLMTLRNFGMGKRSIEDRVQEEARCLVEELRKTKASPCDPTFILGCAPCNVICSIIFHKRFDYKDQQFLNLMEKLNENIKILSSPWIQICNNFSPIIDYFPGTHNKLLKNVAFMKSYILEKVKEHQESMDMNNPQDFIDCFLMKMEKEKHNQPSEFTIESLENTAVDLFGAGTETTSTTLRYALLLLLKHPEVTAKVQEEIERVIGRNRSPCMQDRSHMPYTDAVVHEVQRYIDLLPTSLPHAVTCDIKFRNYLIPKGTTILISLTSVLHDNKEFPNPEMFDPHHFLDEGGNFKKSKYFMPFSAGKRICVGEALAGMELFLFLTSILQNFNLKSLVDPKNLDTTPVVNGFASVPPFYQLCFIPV
The nature of data set [8]: in vivo. Particulars: rat, plasma, iv, 5 mg/kg.
For data set [9], the system named is Serum. Nature of the data set: Protein binding in rat serum. Type of data set: ADME, cell-free.
Data set [10] in a line: Half life in rat at 5 mg/kg, po. As to conditions: in vivo.
Data set [11] relates to Serum. Briefly: Protein binding in dog serum. Type of data set: ADME, cell-free, Canis lupus familiaris.
Data set [12] can be described thus: Oral bioavailability in rat at 5 mg/kg, po in 1% CMC suspension. The data set is classed as ADME, organism-based. As to conditions: in vivo. In outline:
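Rat, oral dose of 5 mg/kg given as a suspension in 1% carboxymethylcellulose. Bioavailability was estimated relative to intravenous dosing.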

Data set [13] in a line: Fraction unbound ligand in human serum. Type of data set: ADME, cell-free.
Data set [14] concerns Serum. Briefly: Protein binding in human serum. Type of data set: ADME, cell-free.
Data set [15] in a line: Cmax in rat at 5 mg/kg, po. Type of data set: ADME, organism-based. Set-up: dose 5 mg/kg, route oral. As to conditions: in vivo. In outline: (§2)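 Rat, oral dose of 5 mg/kg in a lipid-based formulation, n = 3. Bioavailability was calculated relative to the 5 mg/kg intravenous dose.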
Data set [16] can be described thus: Apparent permeability coefficient assessed using MDCK cells. The data set is classed as ADME, cell-based, Canis lupus familiaris. As to conditions: dog.
Data set [17] can be described thus: Half life in rat at 5 mg/kg, iv. Particulars: in vivo.
The nature of data set [18]: Fraction unbound ligand in dog serum. Type of data set: ADME, cell-free, Canis lupus familiaris.
Data set [19] is described as follows: in vivo. As to conditions: rat, plasma, po, 5 mg/kg.
Data set [20] can be described thus: Fraction unbound ligand in rat serum. Type of data set: ADME, cell-free.
The next data set deals with Cytochrome P450 2C19 (Homo sapiens, UniProt P33261). Nature of the data set: Inhibition of CYP2C19. Type of data set: ADME. In outline: as §1
Sequence of Cytochrome P450 2C19 (P33261 whole entry): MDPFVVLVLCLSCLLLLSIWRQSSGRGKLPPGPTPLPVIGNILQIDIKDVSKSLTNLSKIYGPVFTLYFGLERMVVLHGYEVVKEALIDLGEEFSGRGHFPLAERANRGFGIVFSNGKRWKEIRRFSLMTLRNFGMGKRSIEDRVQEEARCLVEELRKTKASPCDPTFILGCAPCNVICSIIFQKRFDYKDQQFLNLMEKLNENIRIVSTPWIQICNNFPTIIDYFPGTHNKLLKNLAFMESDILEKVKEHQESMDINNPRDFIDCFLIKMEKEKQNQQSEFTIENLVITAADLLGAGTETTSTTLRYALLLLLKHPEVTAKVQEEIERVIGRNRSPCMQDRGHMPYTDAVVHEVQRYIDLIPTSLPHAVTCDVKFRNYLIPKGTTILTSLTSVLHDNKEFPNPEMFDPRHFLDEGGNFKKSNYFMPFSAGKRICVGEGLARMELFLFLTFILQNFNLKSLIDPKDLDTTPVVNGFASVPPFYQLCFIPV
Another data set addresses Cytochrome P450 3A4 (Homo sapiens, UniProt P08684). Briefly: Inhibition of CYP3A4. The data set is classed as ADME. In outline:
as §1

Data set [21] is described as follows: Cmax in rat at 5 mg/kg, iv. Type of data set: ADME, organism-based. Set-up: dose 5 mg/kg, route intravenous. As to conditions: in vivo. Put shortly: (§3)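 Rat, single intravenous dose of 5 mg/kg, n = 3. Parameters were derived from plasma concentrations.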
Another data set has as its target T1, Cytochrome P450 1A2 (Homo sapiens, UniProt P05177).
T1 sequence (P05177 whole entry): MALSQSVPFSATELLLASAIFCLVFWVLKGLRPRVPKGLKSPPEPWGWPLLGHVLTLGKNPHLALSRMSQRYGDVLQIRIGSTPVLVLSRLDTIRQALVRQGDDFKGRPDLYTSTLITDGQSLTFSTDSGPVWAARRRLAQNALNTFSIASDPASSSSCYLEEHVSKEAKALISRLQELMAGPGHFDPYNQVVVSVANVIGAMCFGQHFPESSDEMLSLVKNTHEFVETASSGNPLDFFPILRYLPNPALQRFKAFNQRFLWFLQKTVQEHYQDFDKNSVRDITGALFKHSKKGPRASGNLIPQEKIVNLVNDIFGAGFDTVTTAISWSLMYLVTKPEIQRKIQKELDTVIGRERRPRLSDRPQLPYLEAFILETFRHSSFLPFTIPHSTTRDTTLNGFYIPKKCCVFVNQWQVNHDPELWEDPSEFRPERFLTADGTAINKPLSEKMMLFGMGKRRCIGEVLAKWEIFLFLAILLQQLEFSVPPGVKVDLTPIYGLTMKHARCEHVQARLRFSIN
Nature of the data set: Inhibition of CYP1A2. The data set is classed as ADME. In outline: as §1

Data set [22] can be described thus: Oral bioavailability in rat at 5 mg/kg, po in lipid based formulation. The data set is classed as ADME, organism-based. As to conditions: in vivo. Put shortly: as §2
Another data set addresses Cytochrome P450 2D6 (Homo sapiens, UniProt P10635). Nature of the data set: Inhibition of CYP2D6. The data set is classed as ADME. Put shortly:
as §1

Data set [23] is described as follows: Volume of distribution in rat at 5 mg/kg, iv. Set-up: dose 5 mg/kg, route intravenous. The data set is classed as ADME, organism-based. Particulars: in vivo, read-out: Vss. Put shortly:
as §3

As a reminder, the IC50 is the concentration needed to halve the response being measured. The term solubility denotes the dissolved amount per volume that the medium holds. High values mean much dissolved substance, low ones little dissolved substance. By AUC(0-inf) is commonly meant the area under the concentration-time curve extrapolated to infinity. A higher AUC(0-inf) goes with high exposure. By half-life is commonly meant how long it takes for the measured level to halve. Broadly, the bioavailability is the share of a dose that reaches the circulation, judged against a reference dose that is usually intravenous. For orientation: fraction unbound means free concentration divided by total concentration. High values mean weak binding, low ones extensive binding. As a reminder, the Cmax is the peak of the concentration-time curve. In general, Papp refers to the rate of passage across a membrane or cell layer, normalised by area and donor concentration.

In brackets after ≈: the same amount, converted by molar mass. Bounds are passed on as bounds.

Sequence of Cytochrome P450 3A4 (P08684 whole entry): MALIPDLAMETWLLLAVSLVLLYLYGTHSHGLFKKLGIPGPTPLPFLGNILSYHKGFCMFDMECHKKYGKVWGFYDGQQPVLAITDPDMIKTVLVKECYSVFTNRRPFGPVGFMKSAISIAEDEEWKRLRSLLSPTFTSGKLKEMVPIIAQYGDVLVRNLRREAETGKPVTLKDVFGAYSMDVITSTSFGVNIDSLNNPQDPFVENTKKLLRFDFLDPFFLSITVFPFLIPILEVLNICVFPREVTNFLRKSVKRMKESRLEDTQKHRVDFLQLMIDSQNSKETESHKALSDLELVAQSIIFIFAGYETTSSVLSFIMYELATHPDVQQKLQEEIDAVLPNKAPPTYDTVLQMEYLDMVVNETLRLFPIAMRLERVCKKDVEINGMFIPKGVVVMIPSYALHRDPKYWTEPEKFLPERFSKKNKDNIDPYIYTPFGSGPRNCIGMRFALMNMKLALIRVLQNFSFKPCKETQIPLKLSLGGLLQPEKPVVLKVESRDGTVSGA
Sequence of Cytochrome P450 2D6 (P10635 whole entry): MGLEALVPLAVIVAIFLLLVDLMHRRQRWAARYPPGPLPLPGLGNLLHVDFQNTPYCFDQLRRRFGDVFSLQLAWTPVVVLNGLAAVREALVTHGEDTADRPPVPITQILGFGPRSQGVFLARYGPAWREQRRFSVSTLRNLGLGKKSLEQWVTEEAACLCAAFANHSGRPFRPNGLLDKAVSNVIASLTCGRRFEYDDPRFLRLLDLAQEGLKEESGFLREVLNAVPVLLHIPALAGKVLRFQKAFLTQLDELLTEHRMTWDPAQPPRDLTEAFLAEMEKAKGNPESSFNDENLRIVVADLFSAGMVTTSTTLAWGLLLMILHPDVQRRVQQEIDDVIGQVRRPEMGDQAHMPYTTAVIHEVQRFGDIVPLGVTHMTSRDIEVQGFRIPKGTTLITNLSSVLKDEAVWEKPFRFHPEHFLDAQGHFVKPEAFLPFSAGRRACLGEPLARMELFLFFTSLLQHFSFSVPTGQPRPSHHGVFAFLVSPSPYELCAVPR

Turning to `O=C(Nc1ccccc1F)NC1N=C(c2ccccc2)c2ccccc2NC1=O` (stereo not given), the Activity result in data set [1], in data set [3] and in data set [4] was “Non-toxic” in each case. For the same molecule, in data set [2], the TD50 was >50 µM. This molecule also yielded an IC50 in data set [2] of 27.8 µM.
Take `O=C(NC1N=C(c2ccccc2)c2ccccc2NC1=O)C1CCCCC1` (stereo not given): in data set [2], the TD50 was >50 µM and the IC50 came out at 12.6 µM.
With `COc1cc([N+](=O)[O-])ccc1C(=O)N[C@H]1N=C(c2ccccc2)c2ccccc2NC1=O`, the TD50 in [5], in [6] and in data set [2] was >50 µM each time. Further, the IC50 amounted to 0.5 µM in data set [5], 1 µM in [6] and 0.9 µM in data set [2].
In the case of `O=C(N[C@H]1N=C(c2ccccc2)c2ccccc2NC1=O)c1cc(Cl)ccc1N1CCS(=O)(=O)CC1`, in data set [2], the TD50 is >50 µM and it took 2.2 µM to reach half-maximal inhibition (IC50).
`O=C(N[C@H]1N=C(c2ccccc2)c2ccccc2NC1=O)c1ccc(F)cc1N1CCCCC1`: in data set [2], the TD50 is >50 µM and inhibition was half-maximal at 7.5 µM (IC50).
Take `O=C(N[C@H]1N=C(c2ccccc2)c2ccccc2NC1=O)c1cc(F)ccc1N1CCS(=O)(=O)CC1`: in data set [2], the TD50 was >50 µM and the IC50 was 0.7 µM.
As for `CCNC(=O)CN1C(=O)[C@@H](NC(=O)Nc2ccccc2F)N=C(c2ccccc2)c2ccccc21`, in [2], the TD50 is >50 µM and the concentration for half-maximal inhibition (IC50) is > 50 µM.
With `O=C(N[C@H]1N=C(c2ccccc2)c2ccccc2NC1=O)c1ccc(N2CCOCC2)cc1Cl`, the TD50 in [5], in [6] and in data set [2] was >50 µM each time. The figures for the concentration for half-maximal inhibition (IC50) in data set [5], in data set [6] and in data set [2] were 0.8 µM, 1.5 µM and 1.4 µM, respectively. The molecule further registered a solubility in [7] of 0.9 µg/mL (≈ 1.89 µM).
Take `O=C(N[C@H]1N=C(c2ccccc2)c2ccccc2NC1=O)C1CCCCC1`: in data set [2], the TD50 is >50 µM and half-maximal inhibition (IC50) required 3.3 µM.
On to `O=C(Nc1ccccc1F)N[C@@H]1N=C(c2ccccc2)c2ccccc2NC1=O`, for which the Activity result in data set [1], in data set [3] and in [4] was “Non-toxic” throughout. Further, in [2], the TD50 was >50 µM. In data set [2], this molecule gave an IC50 of 27.8 µM.
For `O=C(CN1C(=O)[C@@H](NC(=O)Nc2ccccc2F)N=C(c2ccccc2)c2ccccc21)Nc1ccncc1`, in data set [2], the TD50 is >50 µM and it took 14.2 µM to reach half-maximal inhibition (IC50).
As for `COc1cc([N+](=O)[O-])ccc1C(=O)N[C@@H]1N=C(c2ccccc2)c2ccccc2NC1=O`, in [2], the TD50 was >50 µM and the half-inhibitory concentration (IC50) is 21.2 µM.
On to `O=C(N[C@H]1N=C(c2ccccc2)c2ccccc2NC1=O)c1cccnc1N1CCOCC1`, for which, in [2], the TD50 was >50 µM and the half-inhibitory concentration (IC50) is 2.9 µM.
With `O=C(Nc1ccccc1F)N[C@H]1N=C(c2ccccc2)c2ccccc2N(CC(=O)N2CCOCC2)C1=O`, in data set [2], the TD50 was >50 µM and the IC50 is > 50 µM.
With `O=C(N[C@@H]1N=C(c2ccccc2)c2ccccc2NC1=O)C1CCCCC1`, in data set [2], the TD50 was >50 µM and the IC50 is > 50 µM.
The like results for `COc1cc([N+](=O)[O-])ccc1C(=O)NC1N=C(c2ccccc2)c2ccccc2NC1=O` (stereo not given) were, in that order, >50 µM and 2 µM.
As for `COc1cc(S(C)(=O)=O)ccc1C(=O)N[C@H]1N=C(c2ccccc2)c2ccccc2NC1=O`, the TD50 in data set [5], in data set [6] and in data set [2] was >50 µM each time. For the same molecule, the results for the IC50 in data set [5], in data set [6] and in data set [2] were 0.5 µM, 0.6 µM and 0.5 µM, respectively. Also, the solubility in data set [7] came out at 22 µg/mL (≈ 47.5 µM).
Turning to `O=C(Nc1ccccc1F)N[C@H]1N=C(c2ccccc2)c2ccccc2NC1=O` [RSV-604], the Activity result is “Not Active” on Cytochrome P450 2C9; 95% with Serum [9]; 95% in the data set on Serum [11]; 95% in the data set on Serum [14]; “Non-toxic” in data set [1]; “Non-toxic” in [3]. Also, the Activity result at Cytochrome P450 2C19 is given as “Not Active”; in data set [4], “Non-toxic”; at Cytochrome P450 3A4, “Not Active”; at Cytochrome P450 1A2, “Not Active”; at Cytochrome P450 2D6, “Not Active”. The figures for the area under the curve AUC(0-inf) in the data set “in vivo [8]” and in the data set “in vivo [19]” were 11700 ng·h/mL and 10900 ng·h/mL, respectively. Besides, the half-life was 2.6 h in [10] and 3.8 h in [17]. Moreover, the bioavailability in [12] was < 40%; in [22] it was > 90%. Besides, the fraction unbound in data set [13], in [18] and in data set [20] was 0.05 throughout. The TD50 in [5], in data set [6] and in data set [2] was >50 µM in each case. Besides, the IC50 in [5] came out at 0.7 µM; in [6] it was 1.4 µM; in [2], 0.9 µM. The maximum concentration (Cmax) in data set [15] turned out to be 910 ng/mL; in [21], 3300 ng/mL. In addition, in [16], the Papp stood at 13 ×10⁻⁶ cm/s. In data set [7], the solubility stood at 4.1 µg/mL (≈ 10.6 µM). Besides, the Vd in data set [23] stood at 2.2 L/kg.

These data come from ChEMBL document CHEMBL1142977, “1,4-benzodiazepines as inhibitors of respiratory syncytial virus. The identification of a clinical candidate” (J Med Chem, 2007).
